CHOP inh: blocks CHOP induction under ER stress | CHO-K1 CHOP-promoter luciferase, tunicamycin-induced, 15-18 h | inhibition, % at 10 µM | actives 3.8% (n = 220,000);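 active = compounds that reduced the stress-induced luciferase reporter signal by more than about 70% of percent inhibition, limit read from the data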;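 note: 0% = tunicamycin plus vehicle and 100% = wells without tunicamycin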
GRIN3A LBD mod: NR3A (human) ligand-binding domain modulation; NR3A LBD differential scanning fluorimetry, Tm shift; 0% = protein alone, 100% = glycine-bound protein; Tm shift relative to glycine control, % at 25 µM; actives 2.5% (n = 340,000); AID 1259313;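 active = melting temperature shift of at least 10% of the positive control shift, at one fixed dose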
MPTP block: inhibitors of mitochondrial permeability transition pore; isolated mouse mitochondria, Ca2+ swelling absorbance, 30 min; inhibition, % at 10 µM; actives 1.4% (n = 360,000);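 active = inhibition of 50% or more, scaled per plate between neutral and stimulator controls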;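 note: 0% = DMSO wells given calcium and 100% = 1 mM EGTA wells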
EBV gp42 block: EBV gp42 inhibition | inhibition, % (tested at 21.74 µM) | Fluorescence polarization binding assay, mP read-out | AID 1085 | actives 0.42% (n = 220,000); in the data active = inhibition above about 50%
Target sequence (Q1HVG2 whole entry, looked up): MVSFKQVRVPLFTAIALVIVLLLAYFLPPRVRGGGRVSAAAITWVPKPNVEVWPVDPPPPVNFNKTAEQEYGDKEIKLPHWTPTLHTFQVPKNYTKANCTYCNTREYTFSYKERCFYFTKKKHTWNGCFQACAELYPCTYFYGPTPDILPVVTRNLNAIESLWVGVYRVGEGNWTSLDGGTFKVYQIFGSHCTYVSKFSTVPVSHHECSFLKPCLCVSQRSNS
TbMetRS inhib: Trypanosoma brucei MetRS inhibition. purified T. brucei MetRS, ATP depletion, Kinase-Glo luminescence. inhibition, % at 11.9 µM. actives 0.4% (n = 360,000). AID 624268;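 active = inhibition above a per-plate cutoff of the control wells' mean inhibition plus 3 SD, cut at about 5.5% in these data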;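 note: 0% = DMSO wells median and 100% = median of wells with control inhibitor compound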
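Material: T. brucei methionyl-tRNA synthetase, purified; reagent: substrates ATP, L-methionine and bulk Escherichia coli tRNA; dosing: 11.9 µM single point; timing: 15 min plus 2 h at 25 °C; detection: luminescence of leftover ATP; evaluation: % inhibition; control set: DMSO-only wells as low control; replicates: singlicate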
WT yeast gro inh: growth inhibition of WT yeast, mitochondrial fusion screen; AID 1362; actives 2.1% (n = 190,000); inhibition, % at 10 µM; mitochondrial fusion phenotypic screen, WT strain; in the data active = inhibition above about 58%; tested in S. cerevisiae
The depositor's hits bear a star. A selection: hits, their analogues and other compounds. The true share with any hit is near 6.4%.

For COC(=O)c1oc2ccccc2c1NC(=O)CN1CCCC1 the results were CHOP inh 72*, GRIN3A LBD mod -1, MPTP block 0, EBV gp42 block -20, TbMetRS inhib -1 and WT yeast gro inh -10.
Cc1ccc(/C=N/NC(=O)c2c[nH]c3ccccc23)o1 was read as CHOP inh -48, GRIN3A LBD mod 17*, MPTP block 0, EBV gp42 block -8, TbMetRS inhib 0 and WT yeast gro inh -8.
CSc1cccc(NC(=S)N(CCCN2CCCC2)Cc2cccn2Cc2ccc(Cl)cc2)c1 was read as CHOP inh 22, GRIN3A LBD mod -1, MPTP block 1, EBV gp42 block -2, TbMetRS inhib 2 and WT yeast gro inh 74*.
`O=C(N/N=C/c1c[nH]c2ccccc12)c1cccc(Cl)c1` gave GRIN3A LBD mod 37*, MPTP block 1 and TbMetRS inhib -1.
CCOc1cccc(C(=O)Nc2ccc3ccccc3c2)c1 was read as GRIN3A LBD mod 30*, MPTP block -1 and TbMetRS inhib 0.
Screening Cc1cccc(NC(=O)Cn2c(O)c(N=NC(N)=S)c3ccccc32)c1 returned CHOP inh 94*, GRIN3A LBD mod -3, MPTP block 2, EBV gp42 block -14 and TbMetRS inhib 1.
For COc1ccc(Nc2nc(-c3ccccc3O)nc3ccccc23)cc1 the results were GRIN3A LBD mod 34*, MPTP block 0 and TbMetRS inhib 0.
Screening CCn1c(C(=O)OC)cc2c1ccn2-c1ccc(F)cc1 returned CHOP inh 56, GRIN3A LBD mod 4, MPTP block 0, EBV gp42 block -2, TbMetRS inhib -1 and WT yeast gro inh 77*.
Screening CC(/C=C/c1ccc(N(C)C)cc1)=N\N=C1\NC(=O)CC(C(=O)Nc2ccccc2)S1 (stereo not drawn) returned CHOP inh -4, GRIN3A LBD mod -1, MPTP block 2, EBV gp42 block -83, TbMetRS inhib 1 and WT yeast gro inh 46.
`O=C(CN1CCN(c2ccccn2)CC1)Nc1cccc(C(F)(F)F)c1` gave CHOP inh 27, GRIN3A LBD mod 1, MPTP block 4, EBV gp42 block -7, TbMetRS inhib -1 and WT yeast gro inh -3.
Screening CCC(=O)Nc1nc2n(n1)C(c1ccc(OC)cc1)C=C(c1ccccc1)N2 (stereo not drawn) returned CHOP inh 2, EBV gp42 block 60* and WT yeast gro inh -1.
`Clc1ccc(-n2ncc3c(N4CCCC4)ncnc32)cc1` gave CHOP inh 78*, GRIN3A LBD mod -2, MPTP block -3, EBV gp42 block -10, TbMetRS inhib -1 and WT yeast gro inh 2.
For CC1CCCCC1NC(=O)COC(=O)c1cc(=O)c2ccccc2o1 (stereo not drawn) the results were CHOP inh 6, GRIN3A LBD mod -2, MPTP block 0, EBV gp42 block -17, TbMetRS inhib 0 and WT yeast gro inh 0.
`Cc1ccccc1NC(=S)N(Cc1ccccn1)Cc1ccccc1Cl` gave CHOP inh 24, GRIN3A LBD mod 0, MPTP block -5, EBV gp42 block 1, TbMetRS inhib -1 and WT yeast gro inh 69*.
`COc1cc(/C=N\NC(=O)c2ccc(-c3ccccc3)cc2)cc(OC)c1O` gave GRIN3A LBD mod 12*, MPTP block -1 and TbMetRS inhib 0.
Screening CC(NC(=O)c1cccc(C(F)(F)F)c1)C(c1ccccc1)N1CCOCC1 (stereo not drawn) returned CHOP inh 13, GRIN3A LBD mod 3, MPTP block -2, EBV gp42 block -18, TbMetRS inhib -1 and WT yeast gro inh -4.
For COc1ccc(NC(=O)CSc2c3c(nc4cc(Cl)ccc24)CCCC3)cc1OC the results were CHOP inh -143, GRIN3A LBD mod 14*, MPTP block -1, EBV gp42 block -13, TbMetRS inhib -1 and WT yeast gro inh 5.
`COc1ccc(S[C@@H](CCN2CC[C@H](O)CCC2=O)c2ccccc2)cc1` gave GRIN3A LBD mod 0, MPTP block -2 and TbMetRS inhib 0.
Screening Cc1ccc(Cn2c(=O)n(Cc3ccco3)c(=O)c3ccccc32)cc1 returned CHOP inh 5, GRIN3A LBD mod 0, MPTP block 3, EBV gp42 block -4, TbMetRS inhib -1 and WT yeast gro inh 14.
For CCn1c2ccccc2c2cc(NC(=O)Cc3ccc(S(=O)(=O)N4CCOCC4)s3)ccc21 the results were CHOP inh 4, GRIN3A LBD mod -22, MPTP block -7, EBV gp42 block -13, TbMetRS inhib 0 and WT yeast gro inh -12.
For COc1ccc(CCNc2nc(-c3cccnc3)cs2)cc1OC the results were CHOP inh 2, GRIN3A LBD mod -1, MPTP block 5, EBV gp42 block 138*, TbMetRS inhib 0 and WT yeast gro inh 32.
`CSc1nccc(N2CCN(c3ccc(F)cc3)CC2)n1` gave CHOP inh 18, GRIN3A LBD mod -1, MPTP block 7, EBV gp42 block -4, TbMetRS inhib 0 and WT yeast gro inh 42.
For CC1=CCC2C(=O)N(c3cccc(C(=O)Nc4ccc(Cl)cc4)c3)C(=O)C2C1 (stereo not drawn) the results were GRIN3A LBD mod -3, MPTP block -1 and TbMetRS inhib 0.
CCN(CC)CCN(C(=O)/C=C/c1cccs1)c1nc2ccc(Cl)cc2s1 was read as GRIN3A LBD mod -5, MPTP block 5 and TbMetRS inhib -1.
Screening O=C(Nc1cccc(F)c1)Nc1ccc2c(c1)OCO2 returned GRIN3A LBD mod 37*, MPTP block 18 and TbMetRS inhib 0.
COc1cnn(-c2ccc(F)cc2)c(=O)c1Br was read as CHOP inh 2, GRIN3A LBD mod 0, MPTP block -1, EBV gp42 block 10, TbMetRS inhib 0 and WT yeast gro inh -2.
Screening O=C(CCN1CCN(c2ccccc2)CC1)Nc1ccc(OCc2ccccc2)cc1 returned CHOP inh 30, GRIN3A LBD mod 9, MPTP block 27, EBV gp42 block -12, TbMetRS inhib -1 and WT yeast gro inh 0.
Screening CCC1(c2ccc(Cl)cc2)NC(=O)N(Cc2ccc(C(=O)OC)cc2)C1=O (stereo not drawn) returned CHOP inh -1, GRIN3A LBD mod -3, MPTP block -2, EBV gp42 block 7, TbMetRS inhib 0 and WT yeast gro inh 24.
Screening COc1ccc(OCc2cc(C(=O)NC(C)c3nc(C)cs3)no2)c(Cl)c1 (stereo not drawn) returned MPTP block 1 and TbMetRS inhib 1.

Screening results (PubChem)
